Activity calls are given as the source filed them. No cut-off for these calls is given here.
What was measured:
[1] = system: Trypanosoma brucei rhodesiense; test: Antitrypanosomal activity against Trypanosoma brucei rhodesiense STIB 900 infected acute mouse model assessed as survival time at 5 mg/kg, ip administered daily for 4 days; assay type: functional; conditions: route intraperitoneal
Procedure, shortened: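 STIB900 acute mouse model of T. b. rhodesiense infection, with intraperitoneal dosing. Read-out is the average days of survival of treated mice. Cures are counted as mice that survive and stay parasite-free for 60 days.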

[2] = system: Trypanosoma brucei rhodesiense; test: Antitrypanosomal activity against Trypanosoma brucei rhodesiense STIB 900 bloodstream trypomastigotes; assay type: functional, organism-based
Procedure, shortened: (§1)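 IC50 values in µM, each the average of duplicate determinations. Parasites were T. b. rhodesiense STIB900 and axenic amastigotes of L. donovani MHOM/SD/62/1S-CL2D. Cytotoxicity was run on rat L6 myoblast cells.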

[3] = system: L6; test: Cytotoxicity against rat L6 cells; assay type: cell-based; procedure, shortened: as §1
[4] = Selectivity index, ratio of IC50 for rat L6 cells to IC50 for Trypanosoma brucei rhodesiense STIB 900; assay type: toxicity, cell-based; conditions: read-out: Ratio IC50
Procedure, shortened: (§2)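 Ratio of the L6 rat myoblast cytotoxicity IC50 to the IC50 against the parasite named in the line. Each IC50 is the average of duplicate determinations.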

[5] = system: Leishmania donovani; test: Antileishmanial activity against Leishmania donovani MHOM/SD/62/1S-CL2D axenic amastigotes; assay type: functional, organism-based; procedure, shortened: as §1
[6] = Selectivity index, ratio of IC50 for rat L6 cells to IC50 for chloroquine-resistant Plasmodium falciparum K1; assay type: toxicity, cell-based; conditions: read-out: Ratio IC50; procedure, shortened: as §2
[7] = Selectivity index, ratio of IC50 for rat L6 cells to IC50 for Leishmania donovani MHOM/SD/62/1S-CL2D; assay type: toxicity, cell-based; conditions: read-out: Ratio IC50; procedure, shortened: as §2
[8] = system: Plasmodium falciparum; test: Antiplasmodial activity against chloroquine-resistant Plasmodium falciparum K1; assay type: functional, organism-based
Procedure, shortened: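 In vitro IC50 against chloroquine-resistant P. falciparum K1, reported as the average of duplicate determinations.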

[9] = system: Trypanosoma brucei rhodesiense; test: Antitrypanosomal activity against Trypanosoma brucei rhodesiense STIB 900 infected acute mouse model assessed as cured mouse at 5 mg/kg, ip daily for 4 days; assay type: functional, organism-based; design: dose 5 mg/kg
Procedure, shortened: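 STIB900 acute mouse model of trypanosomiasis with intraperitoneal dosing. The regimens were daily for 4 days at 20, 5 or 1 mg/kg, or a single 10 mg/kg dose. A cure is a mouse that survives and is parasite-free for 60 days. Average days of survival are also recorded.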

Compound	Survival [1] [days]	IC50 [2] [nM]	IC50 [3] [nM]	selectivity ratio [4]	IC50 [5] [nM]	selectivity ratio [6]	selectivity ratio [7]	IC50 [8] [nM]	Activity [9]
N=C(N)c1ccc(O)c(-c2cc3ccc(C(=N)N)cc3o2)c1	>36	29	164000	5660	41000	434	4	378	–
CC(C)NC(=N)c1ccc(-c2cc3ccc(C(=N)NC(C)C)cc3o2)cc1	>38.5	148	> 199000	> 1340	12000	> 13300	> 17	15	–
CC(C)NC(=N)c1cccc(-c2cc3ccc(C(=N)NC(C)C)cc3o2)c1	–	534	> 200000	> 375	24000	> 3390	> 8	59	–
CC(C)NC(=N)c1ccc(O)c(-c2cc3cc(C(=N)NC(C)C)ccc3o2)c1	–	1000	> 180000	> 179	40000	> 349	> 5	516	–
COc1cc(C2=NCCN2)ccc1-c1cc2ccc(C3=NCCN3)cc2o1	7	49	4400	90	> 100000	57	< 0.04	77	inactive
N=C(N)c1ccc(-c2cc3ccc(C(=N)N)cc3o2)c(O)c1	>39	4	> 221000	> 55200	29000	> 3160	> 8	70	–
COc1cc(C(=N)NC(C)C)cc2cc(-c3ccc(C(=N)NC(C)C)cc3)oc12	–	90	> 190000	> 2110	15000	> 3960	> 12	48	–
CC(C)NC(=N)c1ccc(O)c(-c2cc3ccc(C(=N)NC(C)C)cc3o2)c1	–	5100	> 187000	> 37	> 100000	> 294	–	636	–
COc1cc(C(=N)N)ccc1-c1cc2ccc(C(=N)N)cc2o1	>34.5	3	108000	36000	3700	5400	29	20	–
Oc1cc(C2=NCCN2)ccc1-c1cc2cc(C3=NCCN3)cc(O)c2o1	>21	10	> 193000	> 19300	16000	> 6430	> 12	30	inactive
COc1cc(C2=NCCN2)ccc1-c1cc2cc(C3=NCCN3)ccc2o1	–	247	7400	30	60000	239	0.1	31	–
c1c[nH]c(-c2ccc(-c3cc4cc(-c5ncc[nH]5)ccc4o3)cc2)n1	–	606	3300	5	> 100000	100	< 0.03	33	–
Oc1ccc(C2=NCCN2)cc1-c1cc2ccc(C3=NCCN3)cc2o1	14	83	> 189000	> 2280	35000	> 1840	> 6	103	inactive
c1ccc2[nH]c(-c3ccc(-c4cc5cc(-c6nc7ccccc7[nH]6)ccc5o4)cc3)nc2c1	5.5	249	6700	27	> 100000	216	0.1	31	inactive
COc1cc(C(=N)N)ccc1-c1cc2cc(C(=N)N)ccc2o1	>47	3	157000	52300	2000	52300	80	3	–
N=C(N)c1cccc(-c2cc3cc(C(=N)N)ccc3o2)c1	–	24	21200	883	5800	1120	4	19	–
Oc1ccc(C2=NCCN2)cc1-c1cc2cc(C3=NCCN3)ccc2o1	–	227	> 199000	> 877	57000	> 8650	4	23	–

Compound	Survival [1] [days]	IC50 [2] [nM]	IC50 [3] [nM]	selectivity ratio [4]	IC50 [5] [nM]	selectivity ratio [6]	selectivity ratio [7]	IC50 [8] [nM]	Activity [9]
CC(C)NC(=N)c1cccc(-c2cc3cc(C(=N)NC(C)C)ccc3o2)c1	–	473	> 199000	> 421	13000	> 601	> 15	331	–
COc1ccc(C(=N)N)cc1-c1cc2ccc(C(=N)N)cc2o1	>48	11	128000	11600	3600	7110	36	18	–
COc1ccc(C2=NCCN2)cc1-c1cc2cc(C3=NCCN3)ccc2o1	8.5	27	30800	1140	> 50000	474	< 0.6	65	inactive
c1cc(-c2cc3ccc(C4=NCCN4)cc3o2)ccc1C1=NCCN1	–	319	4500	14	> 50000	41	< 0.1	109	–
Oc1cc(C2=NCCN2)ccc1-c1cc2ccc(C3=NCCN3)cc2o1	23	11	> 193000	> 17500	13000	> 1970	> 15	98	inactive
COc1cc(C(=N)NC(C)C)ccc1-c1cc2ccc(C(=N)NC(C)C)cc2o1	>38	54	> 181000	> 3350	32000	> 879	> 6	206	–
c1cc(C2=NCCN2)cc(-c2cc3cc(C4=NCCN4)ccc3o2)c1	–	78	33900	435	24000	446	1.5	76	–
COc1ccc(C(=N)NC(C)C)cc1-c1cc2cc(C(=N)NC(C)C)ccc2o1	–	155	> 179000	> 1160	25000	> 716	> 7	250	–
COc1ccc(C(=N)N)cc1-c1cc2cc(C(=N)N)ccc2o1	>57	2	179000	89500	5700	4480	31	40	–
c1cc(C2=NCCN2)cc(-c2cc3ccc(C4=NCCN4)cc3o2)c1	–	333	12800	38	> 100000	62	0.1	205	–
c1ccc2[nH]c(-c3ccc(-c4cc5cc(C6=NCCN6)ccc5o4)cc3)nc2c1	–	228	59300	260	> 100000	972	< 0.6	61	–
COc1ccc(C(=N)NC(C)C)cc1-c1cc2ccc(C(=N)NC(C)C)cc2o1	–	929	> 175000	> 188	54000	> 597	> 3	293	–
c1ccc2[nH]c(-c3ccc4oc(-c5ccc(C6=NCCN6)cc5)cc4c3)nc2c1	11	122	6100	50	5700	153	1	40	inactive
N=C(N)c1cccc(-c2cc3ccc(C(=N)N)cc3o2)c1	33	21	131000	6240	14000	32800	9	4	inactive
N=C(N)c1ccc(OCCCCCOc2ccc(C(=N)N)cc2)cc1 [PENTAMIDINE]	>45	–	–	–	1800	–	–	–	–
C[C@@H]1CC[C@H]2[C@@H](C)C(=O)O[C@@H]3O[C@@]4(C)CC[C@@H]1[C@]32OO4 [ARTEMISININ]	–	–	–	–	–	75000	–	–	–

— ChEMBL document CHEMBL1142519, “Synthesis and antiprotozoal activity of cationic 2-phenylbenzofurans” (J Med Chem, 2008)
